Assay outcomes (PubChem BioAssay)
Shown are actives, neighbours in structure and some others; about 2.7% of the full set was active somewhere.
ABCG2 block = human ABCG2 inhibition, ABCB1 as counter-screen | IgMXP3 cells, JC-1 efflux, flow cytometry | 190,000 compounds, 0.1% hits | inhibition, % at 6.6 µM;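 active = inhibition above 80%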;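 also: 0% = DMSO and 100% = nicardipine control wells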
Target sequence (Q9UNQ0 whole entry, looked up): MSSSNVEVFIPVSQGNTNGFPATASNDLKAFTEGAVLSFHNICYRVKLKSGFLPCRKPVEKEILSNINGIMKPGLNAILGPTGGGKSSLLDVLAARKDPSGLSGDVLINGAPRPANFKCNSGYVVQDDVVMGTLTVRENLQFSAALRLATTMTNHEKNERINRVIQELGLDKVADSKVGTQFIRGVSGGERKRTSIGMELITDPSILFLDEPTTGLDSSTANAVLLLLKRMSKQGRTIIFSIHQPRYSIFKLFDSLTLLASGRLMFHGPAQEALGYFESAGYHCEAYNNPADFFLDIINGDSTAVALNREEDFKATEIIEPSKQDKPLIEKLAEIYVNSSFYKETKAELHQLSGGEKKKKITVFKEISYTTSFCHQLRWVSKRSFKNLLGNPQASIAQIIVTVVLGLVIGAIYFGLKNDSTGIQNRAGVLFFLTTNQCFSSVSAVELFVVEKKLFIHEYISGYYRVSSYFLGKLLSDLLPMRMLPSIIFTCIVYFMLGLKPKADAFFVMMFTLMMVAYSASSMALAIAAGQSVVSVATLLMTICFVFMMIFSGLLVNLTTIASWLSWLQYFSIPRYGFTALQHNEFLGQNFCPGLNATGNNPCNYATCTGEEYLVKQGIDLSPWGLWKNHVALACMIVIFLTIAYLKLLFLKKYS
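Incubation: cells with compound and JC-1, 10 min at 25 °C, rotating, no wash / Test system: IgMXP3 (ABCG2) plus far-red-tagged CCRF-Adr (ABCB1) cells / Compound dosing: one concentration, 6.6 µM final / Also added: JC-1 fluorescent substrate / Evaluation: efflux inhibition in percent versus controls / Detection: flow cytometry, 530 nm JC-1 signal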
Redox H2O2 prof = compounds producing H2O2 with reducing agent – biochemical, NIH compound library profiling, artefact control for MLSCN library redox annotation, primary screen; AID 878; activation, % at 10 µM; DTT-dependent redox cycling H2O2, phenol red/HRP absorbance; 100% = 100 µM peroxide control, 0% = buffer; 200,000 compounds, 0.03% hits;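 active = activation of at least 50% relative to the plate's high and low controls in the primary single-dose screen; inactive = activation below 50%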;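 also: compound incubated with DTT at 0.8 mM final as the reducing agent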
FLuc stim CS = firefly luciferase counter-screen for stimulation assays. P08659. 200,000 tested, under 10 active. activation factor at 10 µM. ATPlite luciferase biochemical, luminescence, 10 min; 0 = ATP-free wells, 1 = DMSO control. AID 1027;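 active = luciferase activation factor, scaled between plate controls, of at least 2 with compound at 10 µM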
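System: Luciferase/luciferin detection reagent, cell-free biochemical luciferase assay | Medium: PBS buffer for ATP | Dosing: Test compounds dosed from 2 mM stocks in 100% DMSO | Timing: 10 min at ambient temperature | Signal: Luminescence measurement of luciferase light output | Evaluation: Luciferase activation, seen as luminescence increase over controls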
ABCB1 inh = inhibitors of human ABCB1 transporter, ABCG2 counter-screen | P08183 | CCRF-Adr cells, JC-1 efflux, flow cytometry | inhibition, % at 6.6 µM | 190,000 compounds, 0.067% hits; in the data active = inhibition above about 40%;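 also: 0% = vehicle and 100% = reference inhibitor; higher value means more JC-1 retained so stronger ABCB1 efflux block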
FLuc inhib CS = Photinus pyralis luciferase inhibition counter-screen; 200,000 compounds, 1.5% hits; ATPLite firefly luciferase biochemical luminescence, 10 min; AID 1006; inhibition, % at 10 µM;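 active = inhibition above about 50% when tested at 10 µM, limit read from the data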
Measles CPE = protection of cells from measles virus; 140,000 compounds, 1.5% hits; Measles virus-infected cells, CPE protection, absorbance; AID 841; protection (pct of control), % at 4 µM; in the data active = protection mostly above about 24%, no sharp cut-off; inactive = mostly below about 26%
* = called active by the depositor.

`C/C(=N\NC(=O)c1ccccc1[N+](=O)[O-])c1ccc(Br)s1` gave ABCG2 block 19, Redox H2O2 prof -2, FLuc stim CS 1.1, ABCB1 inh 1 and FLuc inhib CS -6.
`Nc1nc(CCl)nc(Nc2ccccc2)n1` gave ABCG2 block 3, Redox H2O2 prof 0, FLuc stim CS 0.9, ABCB1 inh 1 and FLuc inhib CS 7.
Cc1cccc(NC(=O)c2cnc3ccccn3c2=O)c1 was read as ABCG2 block 5, Redox H2O2 prof 0, FLuc stim CS 0.2, ABCB1 inh 0, FLuc inhib CS 84* and Measles CPE 10.
For Cc1ccc(C(=O)n2c(N)nc3ccccc32)cc1 the results were ABCG2 block 3, Redox H2O2 prof 0, FLuc stim CS 0, ABCB1 inh 0 and FLuc inhib CS 97*.
Screening CC1CCN(C(=O)C2CCN(S(=O)(=O)c3cccc4nonc34)CC2)CC1 returned ABCG2 block 4, Redox H2O2 prof -5, FLuc stim CS 1.1, ABCB1 inh 1, FLuc inhib CS -6 and Measles CPE 7.
COc1ccc(NC(=O)c2cc(-c3ccccc3OC)on2)cc1 was read as ABCG2 block 4, Redox H2O2 prof 0, FLuc stim CS 0.9, ABCB1 inh 1, FLuc inhib CS 5 and Measles CPE 16.
For Cc1ccc(/C(N)=N/OC(=O)c2cccs2)cc1 the results were ABCG2 block 6, Redox H2O2 prof -1, FLuc stim CS 0.3, ABCB1 inh 0, FLuc inhib CS 74* and Measles CPE 19.
For COc1ccccc1-c1nc(-c2ccc(Br)cc2)no1 the results were ABCG2 block 1, Redox H2O2 prof -3, FLuc stim CS 0.8, ABCB1 inh 0, FLuc inhib CS 15 and Measles CPE 21.
C[C@@H](C(=O)N1CCN(C(=O)OC(C)(C)C)CC1)n1cc(CCC(=O)O)nn1 was read as ABCG2 block 1, Redox H2O2 prof 0, FLuc stim CS 1, ABCB1 inh 0 and FLuc inhib CS 0.
For c1ccc(-c2cc(-c3nc(-c4ccccn4)no3)c3ccccc3n2)cc1 the results were Redox H2O2 prof 2.
CS(=O)(=O)N1CCC(C(=O)Nc2cccc([N+](=O)[O-])c2)CC1 was read as ABCG2 block 14, Redox H2O2 prof -1, FLuc stim CS 1, ABCB1 inh 1 and FLuc inhib CS 5.
`CCc1ccc2c(c1)C(=O)c1ccccc1C2=O` gave ABCG2 block 14, Redox H2O2 prof 0, FLuc stim CS 0.6, ABCB1 inh 1, FLuc inhib CS 36 and Measles CPE 10.
COc1ccccc1NC(=O)COC(=O)/C=C/c1ccc2c(c1)OCO2 was read as ABCG2 block 16, Redox H2O2 prof 0, FLuc stim CS 0.9, ABCB1 inh 5 and FLuc inhib CS 8.
Screening CCCCCCc1c(O)nc(SCCN2CCOCC2)[nH]c1=O returned ABCG2 block -1, Redox H2O2 prof 1, FLuc stim CS 1, ABCB1 inh 0 and FLuc inhib CS -3.
Screening COc1ccc2c(c1OC)C(=O)N(c1cccc(C)c1)C2 returned ABCG2 block 61, Redox H2O2 prof 1, FLuc stim CS 0.2, ABCB1 inh 4, FLuc inhib CS 84* and Measles CPE 3.
CCCS(=O)(=O)n1nc(-c2ccc(OC)cc2)cc1N was read as ABCG2 block 5, Redox H2O2 prof -1, FLuc stim CS 1, ABCB1 inh 1, FLuc inhib CS -1 and Measles CPE 27*.
For c1ccc(-c2nc(NCC3CCCO3)c3oc4ccccc4c3n2)cc1 (configuration not stated) the results were ABCG2 block 5, Redox H2O2 prof 0, FLuc stim CS 1.1, ABCB1 inh 1, FLuc inhib CS -6 and Measles CPE 80*.
Screening COc1ccc(/C=C(\NC(=O)c2ccc([N+](=O)[O-])cc2)C(=O)N2CCOCC2)cc1 returned ABCG2 block -1, Redox H2O2 prof -1, FLuc stim CS 1, ABCB1 inh 0 and FLuc inhib CS -2.
O=C(CN(C(=O)C1CSC(=O)C1)c1ccccc1F)NCc1ccc2c(c1)OCO2 (configuration not stated) was read as ABCG2 block 0, Redox H2O2 prof 2, FLuc stim CS 1, ABCB1 inh 0, FLuc inhib CS -5 and Measles CPE 63*.
O=C1c2ccccc2S(=O)(=O)N1CC1CC(c2ccc(Cl)cc2)=NO1 (configuration not stated) was read as ABCG2 block 28, Redox H2O2 prof 0, FLuc stim CS 0.5, ABCB1 inh 1, FLuc inhib CS 50* and Measles CPE 5.
O=C(Cc1cccs1)N/N=C/C(Br)=C/c1ccccc1 was read as ABCG2 block 3, Redox H2O2 prof -3, FLuc stim CS 1, ABCB1 inh -1, FLuc inhib CS 5 and Measles CPE 48*.
For Cc1cc(OC(=O)C(c2ccccc2)c2ccccc2)c([N+](=O)[O-])c(=O)[nH]1 the results were ABCG2 block -2, Redox H2O2 prof 0, FLuc stim CS 1, ABCB1 inh 0, FLuc inhib CS -2 and Measles CPE 3.
`CN(C)c1nc(Cl)nc(NCCOc2ccccc2)n1` gave ABCG2 block -6, Redox H2O2 prof 0, FLuc stim CS 1, ABCB1 inh -1, FLuc inhib CS -3 and Measles CPE 25.
Cc1cc(Cl)c(OCCCN(C)C)c(Br)c1 was read as ABCG2 block 2, Redox H2O2 prof 0, FLuc stim CS 1, ABCB1 inh 0, FLuc inhib CS -5 and Measles CPE 48*.
O=C(CNc1cc(S(=O)(=O)N2CCOCC2)ccc1N1CCCC1)N1CCc2ccccc21 was read as ABCG2 block 3, Redox H2O2 prof 0, FLuc stim CS 1, ABCB1 inh 1 and FLuc inhib CS 1.
For CC(=O)Nc1ccc(S(=O)(=O)N2CCCCC2c2cccnc2)cc1 (configuration not stated) the results were ABCG2 block 1, Redox H2O2 prof 0, FLuc stim CS 1, ABCB1 inh 1, FLuc inhib CS -2 and Measles CPE 29*.
Screening Fc1ccc(-n2nnc(-c3cccnc3)n2)cc1 returned ABCG2 block 3, Redox H2O2 prof 0, FLuc stim CS 0.8, ABCB1 inh 0 and FLuc inhib CS 15.
CCOC(=O)CNC(=O)CSc1nnc(NC(=O)c2ccc(C)cc2)s1 was read as ABCG2 block 3, Redox H2O2 prof 0, FLuc stim CS 0.1, ABCB1 inh 0 and FLuc inhib CS 94*.
